# MEKK2 WT-MEK5 – raises or lowers MEK5 binding to wildtype human MEKK2 PB1 domain; Q9Y2U5; bead flow cytometry, Alexa488-MEK5 binding to MEKK2 WT; actives lie on both sides; binding response (% of control), % at 10 µM; 290,000 tested, 1.1% active; AID 1531; in the data active = binding response below about 67% or above about 130%
# UCH37 inh – blocks the human deubiquitinase UCH37; purified proteasome/UCH37, Ub-AMC cleavage fluorescence; inhibition, % (concentration not given with the values); 330,000 tested, 0.33% active; AID 588478;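 active = mean inhibition over replicate wells above about 20%, limit read from the data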;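 note: 0% = compound-free wells with enzyme and 100% = wells lacking proteasome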
#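 Test system – human UCH37 enzyme supplied as purified proteasome complex · Incubation – 30 min preincubation with enzyme, 25 min cleavage at room temperature · Detection – AMC fluorescence from Ub-AMC cleavage, excitation 355 nm, emission 460 nm · Benchmarks – no-proteasome wells (full inhibition) and compound-free wells (no inhibition)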
# UBC13 inh – human UBC13 polyubiquitination inhibition; P61088; UBC13 polyubiquitin chain formation, TR-FRET; inhibition, % at 20 µM; 330,000 tested, 0.47% active; AID 485273; in the data active = inhibition above about 45%, passing the limit was not always enough
# MEKK2mut PB1 HTS – signal of MEK5 binding to mutant human MEKK2 PB1 domain | bead flow cytometry, Alexa488-MEK5 binding to MEKK2 mutant | percent response, % at 10 µM | 290,000 tested, 0.35% active | AID 1530; in the data active = percent response above about 24%, passing the limit was not always enough
# Apaf-1 inh – human Apaf-1 inhibition | reconstituted apoptosome caspase-3 activity, DEVD-Rh110 fluorescence | inhibition, % at 20 µM | 330,000 tested, 0.71% active; active = inhibition of at least 40% at 20 µM;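 note: plate controls were DMSO wells for no effect and DEVD-CHO caspase inhibitor wells for full effect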
#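 System: reconstituted apoptosome with Apaf-1, cytochrome c, caspase-9, procaspase-3, dATP; Signal: Rh110 fluorescence intensity; Schedule: 30 min compound preincubation, 50 min activation, room temperature; Reagent: cytochrome c trigger plus (Z-DEVD)2-Rh110 caspase-3 substrate.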
# MEKK3 PB1 HTS – modulators (inhibitors or enhancers) of MEK5 binding to human MEKK3 PB1 domain; bead-based flow cytometry, Alexa488-MEK5 binding to MEKK3; actives lie on both sides; 0 = blocked by unlabeled MEK5, 100 = vehicle; binding response (% of control), % at 10 µM; Q99759; 290,000 tested, 1.4% active;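 active = binding response more than 3 SD above or below the average of its plate-row segment, actives on both sides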;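 note: Alexa488 bead fluorescence after subtracting the streptavidin-only scavenger bead signal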
# Target sequence (Q99759 whole entry, looked up, the tested form may be a part): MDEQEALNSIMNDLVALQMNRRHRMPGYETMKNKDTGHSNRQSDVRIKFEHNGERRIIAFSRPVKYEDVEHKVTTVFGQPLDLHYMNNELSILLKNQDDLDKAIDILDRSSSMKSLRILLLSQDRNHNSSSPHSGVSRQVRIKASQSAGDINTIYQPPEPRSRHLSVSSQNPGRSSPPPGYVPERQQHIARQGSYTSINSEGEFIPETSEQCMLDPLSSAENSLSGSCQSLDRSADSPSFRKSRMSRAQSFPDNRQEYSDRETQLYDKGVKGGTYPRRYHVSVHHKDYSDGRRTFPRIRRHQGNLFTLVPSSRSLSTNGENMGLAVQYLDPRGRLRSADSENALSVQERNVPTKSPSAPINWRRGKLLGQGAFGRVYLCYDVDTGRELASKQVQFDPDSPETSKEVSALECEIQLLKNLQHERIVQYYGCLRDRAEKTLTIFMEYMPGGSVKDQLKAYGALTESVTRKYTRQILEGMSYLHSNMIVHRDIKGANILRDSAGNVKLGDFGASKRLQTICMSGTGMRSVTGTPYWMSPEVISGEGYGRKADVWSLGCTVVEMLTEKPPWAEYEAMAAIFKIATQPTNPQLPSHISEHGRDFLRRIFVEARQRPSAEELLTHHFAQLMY
# MEKK2wt confirm – raises or lowers MEK5 binding to wildtype human MEKK2, retest; shares compounds with MEKK3 PB1 HTS; bead flow cytometry, Alexa488-MEK5 binding to MEKK2 WT; actives lie on both sides; binding response (% of control), % at 10 µM; 5,900 tested, 2.4% active; AID 1892; in the data active = binding response below about 16% or above about 210%; inactive = in between
# MEKK2mut-MEK5 – signal of MEK5 binding to mutant human MEKK2, retest; AID 1893; shares compounds with MEKK3 PB1 HTS; bead flow cytometry, Alexa488-MEK5 binding to MEKK2 mutant; 5,900 tested, 2% active; percent response, % at 10 µM; in the data active = percent response mostly above about 71%, no sharp cut-off; inactive = mostly below about 38%;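 note: higher means compound restores mutant binding toward wildtype level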
# MEKK3 confirm – MEKK3-MEK5 PB1 inhibition, single concentration confirmation; shares compounds with MEKK3 PB1 HTS; bead flow cytometry, Alexa488-MEK5 binding to MEKK3; active compounds read low; AID 1894; binding response (% of control), % at 10 µM; 5,900 tested, 1.8% active;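 active = binding response below 72% of control, or above a set upper limit, though filed actives all read lower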;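 note: 100% = DMSO only wells and 0% = binding blocked by excess unlabeled MEK5; lower values mean stronger disruption of MEK5 binding to MEKK3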
# Starred values were filed as active, the others as inactive; . = not tested or not shown; [ ] = another dose, or the depositor's remark. Rows were chosen to be rich in hits. Some 3% of all compounds tested hit in one or more screens of this group.
SMILES,MEKK2 WT-MEK5,UCH37 inh,UBC13 inh,MEKK2mut PB1 HTS,Apaf-1 inh,MEKK3 PB1 HTS,MEKK2wt confirm,MEKK2mut-MEK5,MEKK3 confirm
Cc1ccc(NC(NC(=O)c2ccccc2[N+](=O)[O-])C(Cl)(Cl)Cl)cc1 (stereo not given),109,0,-1,0,2,133*,98,3,99
CCCC(CCC(=O)Nc1ccc(C(=O)OC)cc1)C(=O)O (stereo not given),124,3,1,13,-16,125*,98,-3,101
COc1ccc(NC(=O)N2c3ccccc3CC2C)cc1OC (stereo not given),100,5,-10,-1,1,102,.,.,.
COCCNC(=S)NC1CC2CCCC(C1)N2Cc1cccs1 (stereo not given),86,3,-3,-10,-3,82*[inhibitor],99,-2,97
COc1cccc2cc(C(=O)N3CC(C)OC(C)C3)c(=O)oc12 (stereo not given),99,-3,-3,-3,-16,99,.,.,.
COc1cccc2[nH]c(C(=O)NN)c(N)c12,93,3,-6,-5,-1,95,.,.,.
CC(C(=O)O)N1C(=O)/C(=C/c2cccn2C)SC1=S (stereo not given),105,18,.,0,.,90,.,.,.
O=C(NCc1cccs1)c1cc2c(s1)CS(=O)(=O)C2,94,1,1,2,-6,97,.,.,.
CS(=O)(=O)N1CCN(c2ccc([N+](=O)[O-])cc2F)CC1,79,12,-1,-16,-8,75*[inhibitor],101,13,104
Cc1ccc(Cn2c(C3CCCN3c3nc(C)cs3)nc3cc(C(F)(F)F)ccc32)cc1 (stereo not given),92,2,-3,-7,23,101,.,.,.
CN(C)CC/C=C1/c2ccccc2COc2ccccc21,111,.,.,4,.,105,.,.,.
Cn1c(SCC(=O)NNC(=O)c2ccc(Br)cc2)nnc1-c1cccnc1,109,1,6,7,-5,110,.,.,.
CCCn1c(-c2cccc([N+](=O)[O-])c2)nc2c1c(=O)[nH]c(=O)n2Cc1ccccc1,97,1,9,-2,2,70*[inhibitor],105,12,109
CC(C)CN(C(=O)CSc1nc2ccccc2c(=O)[nH]1)c1c(N)n(CC(C)C)c(=O)[nH]c1=O,.,5,-9,.,-6,.,.,.,.
COc1ccc(OC)c(S(=O)(=O)NC2CC2)c1,104,1,4,13,-2,104,.,.,.
C/C(=N\NC(=O)c1cccc([N+](=O)[O-])c1)c1ccncc1,55,.,-5,-17,-17,49*[inhibitor],103,2,103
Cc1[nH]c2ccccc2c1C(=O)COC(=O)c1c(-c2c(F)cccc2Cl)noc1C,95,4,-9,-10,29,93,.,.,.
COCCCNC(=O)c1ccc2nc(Cc3ccc(OC)cc3)oc2c1,16*[inhibitor],4,7,-15,-13,38*[inhibitor],104,2,104
Oc1ccc(C=NNc2cccc(Cl)n2)c(O)c1,.,4,.,.,.,.,.,.,.
Brc1ccc(-c2nc3ncccn3c2NC2CCCCC2)o1,123,4,2,8,15,129*,101,4,102
O=C(N/N=C\c1cn[nH]c1-c1ccc(Cl)cc1)c1cccs1,60*[inhibitor],.,5,-30,-24,71*[inhibitor],108,13,108
Cc1nn(-c2ccccc2)c(Cl)c1CN(C(=O)CCl)c1ccc(Cl)cc1,112,5,.,3,.,145*,100,-2,103
N#Cc1nc(-c2ccc(F)cc2)oc1NCc1cccc2c1OCO2,113,-14,19,13,14,110,.,.,.
Nc1nonc1C(=O)NCCNCc1ccccc1OCc1ccccc1F,124,7,8,8,17,123*,113,14,103
CN1C(=O)NC(c2ccc(O)cc2)C2=C1CN(c1ccc(O)cc1)C2=O (stereo not given),126,1,6,5,-2,147*,98,-6,100
SMILES,MEKK2 WT-MEK5,UCH37 inh,UBC13 inh,MEKK2mut PB1 HTS,Apaf-1 inh,MEKK3 PB1 HTS,MEKK2wt confirm,MEKK2mut-MEK5,MEKK3 confirm
Cc1nc2c(cc1C(=O)N/N=C/c1ccc([N+](=O)[O-])cc1)c(=O)n(C)c(=O)n2C,108,.,-2,1,-2,135*,105,12,111
CCOc1ccc(C=NNC(=O)C2CC2)c(OCC)c1,.,1,.,.,.,.,.,.,.
COc1ccc(CSc2nc3ccccc3c(=O)[nH]2)cc1F,9.0*[inhibitor],0,-2,-23,6,6.0*[inhibitor],100,0,104
O=[N+]([O-])c1ccc(C2=NN(c3ccccc3)C(c3ccco3)C2)cc1 (stereo not given),33*,7,.,124*,.,107,83,-33,93
COC(=O)C(Cc1c[nH]c2ccccc12)NC(=O)c1cccs1 (stereo not given),89,6,-2,-15,-9,92,.,.,.
O=C(Cn1ccc(NC(=O)OCc2ccccc2)nc1=O)NCCCc1ccccc1,.,-2,-9,.,5,.,.,.,.
COc1ccc(Nc2ccc(Nc3ccc(OC)cc3)nn2)cc1,114,2,4,5,6,112,.,.,.
CCc1ccc(C(=O)NNc2ccc(S(N)(=O)=O)cc2)cc1,186*,3,-2,36,-26,104,101,-3,101
CCCN(CCC)C(=O)C1CCCN(S(=O)(=O)c2ccc3c(c2)oc(=O)n3C)C1 (stereo not given),100,-1,6,2,-3,100,.,.,.
Cc1ccc(OCC(=O)N/N=C/c2cn(Cc3ccccc3)c3ccccc23)cc1,102,.,-12,0,7,143*,94,-9,105
CCN(CC)S(=O)(=O)c1cccc(C(=O)NCCCN2CCOCC2)c1,91,4,6,-3,-10,90,.,.,.
COc1ccc(-c2sc3ccccc3c2-c2ccc(O)cc2)cc1,.,.,28,.,26,.,.,.,.
O=C(O)c1ccc(-n2c(=O)c3ccccc3c3ccccc3c2=O)cc1,99,0,0,-7,0,99,.,.,.

# Screens (PubChem BioAssay)
